From ChEMBL document CHEMBL4152279, “Synthesis, cytotoxic evaluation and target identification of thieno[2,3-d]pyrimidine derivatives with a dithiocarbamate side chain at C2 position” (Eur J Med Chem, 2018)
Calls of active or inactive are those of the source. No cut-off for these calls is given here.

What was measured:
A549 [1] = assay: Cytotoxicity against human A549 cells at 30 uM by MTS assay relative to control; type: functional
In short: (§1)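 MTS read-out (CellTiter 96 AQueous One) of proliferation in A549 or HCT-116 cells grown in DMEM with 10% FBS at 37 °C, 5% CO2. Taxol-resistant A549 cells were exposed for 72 h. Compounds were screened at 30 μM versus vehicle, with ≥50% inhibition counted active. Actives were then tested over a concentration range for IC50. Triplicate wells, three independent experiments, mean ± SD.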

HCT-116 [2] = assay: Cytotoxicity against human HCT116 cells at 30 uM by MTS assay relative to control; type: functional; in short: as §1
HeLa = assay: Cytotoxicity against human HeLa cells at 30 uM by MTS assay; type: functional, cell-based
MCF7 = assay: Cytotoxicity against human MCF7 cells at 30 uM by MTS assay; type: functional, cell-based
MDA-MB-231 = assay: Cytotoxicity against human MDA-MB-231 cells at 30 uM by MTS assay; type: functional, cell-based
HT-29 = assay: Cytotoxicity against human HT-29 cells at 30 uM by MTS assay; type: functional, cell-based
A549 [3] = assay: Cytotoxicity against human A549 cells by MTS assay; type: functional, cell-based; in short: as §1
HCT-116 [4] = assay: Cytotoxicity against human HCT116 cells by MTS assay; type: functional, cell-based; in short: as §1

Compound	Activity (A549 [1])	Activity (HCT-116 [2])	Activity (HeLa)	Activity (MCF7)	Activity (MDA-MB-231)	Activity (HT-29)	IC50 (A549 [3]) [µM]	IC50 (HCT-116 [4]) [µM]
COc1cc(CNC(=S)SCc2nc3sc(C)cc3c(=O)[nH]2)cc(OC)c1OC	>=50%	>=50%	inactive	inactive	inactive	inactive	7.89	14.9
Cc1cc2c(=O)[nH]c(CSC(=S)NCc3cccnc3)nc2s1	>=50%	>=50%	inactive	inactive	inactive	inactive	5.79	9.3
Cc1cc2c(=O)[nH]c(CSC(=S)NCc3ccccc3F)nc2s1	>=50%	>=50%	inactive	inactive	inactive	inactive	> 30	29.7
Cc1cc2c(=O)[nH]c(CSC(=S)NCc3ccc([N+](=O)[O-])cc3)nc2s1	>=50%	>=50%	inactive	inactive	inactive	inactive	12.3	20.2
Cc1cc2c(=O)[nH]c(CNC(=S)SCc3ccc(Br)cc3)nc2s1	inactive	inactive	inactive	inactive	inactive	inactive	–	–
Cc1cc2c(=O)[nH]c(CSC(=S)NCc3ccc(Cl)cc3)nc2s1	>=50%	>=50%	inactive	inactive	inactive	inactive	11.3	25.1
COc1ccc(CSC(=S)NCc2nc3sc(C)cc3c(=O)[nH]2)cc1	inactive	inactive	inactive	inactive	inactive	inactive	–	–
Cc1ccc(CNC(=S)SCc2nc3sc(C)cc3c(=O)[nH]2)cc1	>=50%	>=50%	inactive	inactive	inactive	inactive	26.5	28
Cc1cc2c(=O)[nH]c(CNC(=S)SCc3ccccc3)nc2s1	inactive	inactive	inactive	inactive	inactive	inactive	–	–
Cc1cc2c(=O)[nH]c(CSC(=S)NCc3ccc(F)cc3F)nc2s1	>=50%	>=50%	inactive	inactive	inactive	inactive	16.2	> 30
Cc1cc2c(=O)[nH]c(CSC(=S)NCc3cccs3)nc2s1	>=50%	>=50%	inactive	inactive	inactive	inactive	23	27.8
COc1ccc(CNC(=S)SCc2nc3sc(C)cc3c(=O)[nH]2)c(OC)c1	>=50%	>=50%	inactive	inactive	inactive	inactive	> 30	> 30
Cc1cc2c(=O)[nH]c(CNC(=S)SCc3ccc(F)cc3)nc2s1	inactive	inactive	inactive	inactive	inactive	inactive	–	–
Cc1cc2c(=O)[nH]c(CNC(=S)SCc3ccc(C#N)cc3)nc2s1	inactive	inactive	inactive	inactive	inactive	inactive	–	–
Cc1ccc(CSC(=S)NCc2nc3sc(C)cc3c(=O)[nH]2)cc1	inactive	inactive	inactive	inactive	inactive	inactive	–	–
Cc1cc2c(=O)[nH]c(CNC(=S)SCc3ccc(Cl)cc3)nc2s1	inactive	inactive	inactive	inactive	inactive	inactive	–	–
